Results from different studies.
Observed: metabolic stability

SMILES | species | medium | concentration | pH | half-life [min]
O=C1CC[C@H](N2Cc3cc(N4CCN(CC5CCN(c6ccc([C@@H]7c8ccc(O)cc8CC[C@@H]7c7ccccc7)cc6)CC5)CC4)ccc3C2=O)C(=O)N1 | Sprague-Dawley rat | hepatocytes | 1 µM |  | 83
CCOc1ccc2ccc(=O)oc2c1 | male Sprague-Dawley rat | hepatocytes | 1 µM |  | 13.1
O=c1ccc2ccc(O)cc2o1 | rat | liver microsomes |  |  | 2.42
CN(C)C(=O)c1cc2cnc(Nc3ccc(N4CCNCC4)cn3)nc2n1C1CCCC1 | rat | liver microsomes | 1 µM | pH 7.4 | 49.8
CCN(CC)CCNC(=O)c1c(C)[nH]c(/C=C2\C(=O)Nc3ccc(F)cc32)c1C | rat | liver microsomes | 1 µM |  | 77
CC(=O)c1c(C)c2cnc(Nc3ccc(N4CCNCC4)cn3)nc2n(C2CCCC2)c1=O | rat | liver microsomes | 1 µM | pH 7.4 | 90.4
O=c1ccc2ccc(O)cc2o1 | Sprague-Dawley rat | hepatocytes | 1 µM |  | 11.4
O=C(c1ccc(F)cc1)C1CCN(CCn2c(=O)[nH]c3ccccc3c2=O)CC1 | rat | liver microsomes |  |  | 17.8
